Test [1] in a line: Her2 expression decrease, cell viability multiplex – SKBR3 breast tumor cells, AlphaScreen, ATP viability, primary screen (AID 461).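 On Her2 level: lower value means less Her2 protein in the cells.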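 On viability: percent of carrier control wells set as 100% viability.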 Conditions: SKBR3 Her2 protein level, 18-24 h, measured here: SKBR3 viability, ATP luminescence, at 10 µM.
Test [2] has as its target Receptor tyrosine-protein kinase erbB-2 (Homo sapiens) (UniProt P04626). Described as above. Conditions: 18-24 h, at 10 µM, stronger effect = lower value.
A short description of test [3]: reduced viability of SK-BR-3 breast cancer cells – cell-based, 24 h, human, pilot screen (AID 572;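 active means viability at or below 10% of carrier control in both of two separate runs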;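 further: compound exposure lasted between 18 and 24 h rather than exactly 24 h; 100% = carrier-treated control wells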). The settings on record: SK-BR-3 viability, CellTiter-Glo luminescence, at 10 µM, stronger effect = lower value. Background: Cellular ATP, detected with luciferase, serves as a proxy for viable cell number.
Test [4] in a line: HUVEC growth inhibition – cell-based, human, primary screen (AID 575;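 active means viability at or below 30% in both replicate assays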;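 further: 100% = median of untreated cell wells with 0.1% DMSO on each plate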). Conditions: HUVEC proliferation, CellTiter-Glo luminescence, 72 h; at 10 µM; stronger effect = lower value. In a few lines:
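Test system: primary human umbilical vein endothelial cells; medium: endothelial basal medium with 2% FBS plus growth supplements; dosing: 10 µM compound only; times: 72 h treatment at 37 °C; signal: CTG luminescence; read-out: % viability relative to median vehicle-well signal on each plate; control set: vehicle and MePR control wells; plate: 384-well, collagen-coated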

Test [5] in a line: H69AR cell proliferation blockers – human, duplicate replicates, primary screen (AID 580;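 active means viability at or under a set limit in both replicates, limit being median viability minus 3 SD, cut at about 48% in these data, passing the limit was not always enough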;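 further: 100% = mean luminescence of untreated wells and 0% = no signal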). Conditions: H69AR lung tumor cells viability, ATP luminescence, 72 h; at 10 µM; stronger effect = lower value.
Test [6] is described as follows: MRP1 drug-resistance reversers in H69AR cells – cell-based, doxorubicin co-treatment, pilot screen (AID 601;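 active means viability loss from added drug above about 55%, and viability with drug at most 40%, in both replicates, limit read from the data, passing the limit was not always enough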). Conditions: CellTiter-Glo, 72 h, at 10 µM; for differential viability (reversal): stronger effect = higher value.
The nature of test [7]: yeast transport mutant growth inhibition pilot in 384-well plates, post-Golgi transport modulator project (AID 636; in the data active means inhibition above about 31%). The settings on record: absorbance 615 nm, about 18 h, stronger effect = higher value.
A short description of test [8]: growth suppression of yeast trafficking mutant, preliminary HTS, modulators of trafficking downstream of Golgi apparatus project, 1536-format plate, OD 615 nm (AID 637; in the data active means inhibition above about 30%). Conditions: yeast transport mutant growth, absorbance 615 nm, 18 h; stronger effect = higher value.
[9] abbreviates: H69AR cells + 2 uM doxorubicin, measured here: viability with 2 uM doxorubicin, stronger effect = lower value.
Setting [10] is: H69AR cells, compound alone cytotoxicity.

Structures are written as SMILES. Calls of active or inactive are those of the source.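 How the source made its calls, unless noted: active means Her2 level under about 52% in both replicate screens, with viability over 70% of control (limit read from the data); inconclusive means Her2 under the limit in one screen only, or viability under 70%; inactive means Her2 level above the set limit.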

Sequence of Receptor tyrosine-protein kinase erbB-2 (Homo sapiens) (P04626 whole entry, looked up): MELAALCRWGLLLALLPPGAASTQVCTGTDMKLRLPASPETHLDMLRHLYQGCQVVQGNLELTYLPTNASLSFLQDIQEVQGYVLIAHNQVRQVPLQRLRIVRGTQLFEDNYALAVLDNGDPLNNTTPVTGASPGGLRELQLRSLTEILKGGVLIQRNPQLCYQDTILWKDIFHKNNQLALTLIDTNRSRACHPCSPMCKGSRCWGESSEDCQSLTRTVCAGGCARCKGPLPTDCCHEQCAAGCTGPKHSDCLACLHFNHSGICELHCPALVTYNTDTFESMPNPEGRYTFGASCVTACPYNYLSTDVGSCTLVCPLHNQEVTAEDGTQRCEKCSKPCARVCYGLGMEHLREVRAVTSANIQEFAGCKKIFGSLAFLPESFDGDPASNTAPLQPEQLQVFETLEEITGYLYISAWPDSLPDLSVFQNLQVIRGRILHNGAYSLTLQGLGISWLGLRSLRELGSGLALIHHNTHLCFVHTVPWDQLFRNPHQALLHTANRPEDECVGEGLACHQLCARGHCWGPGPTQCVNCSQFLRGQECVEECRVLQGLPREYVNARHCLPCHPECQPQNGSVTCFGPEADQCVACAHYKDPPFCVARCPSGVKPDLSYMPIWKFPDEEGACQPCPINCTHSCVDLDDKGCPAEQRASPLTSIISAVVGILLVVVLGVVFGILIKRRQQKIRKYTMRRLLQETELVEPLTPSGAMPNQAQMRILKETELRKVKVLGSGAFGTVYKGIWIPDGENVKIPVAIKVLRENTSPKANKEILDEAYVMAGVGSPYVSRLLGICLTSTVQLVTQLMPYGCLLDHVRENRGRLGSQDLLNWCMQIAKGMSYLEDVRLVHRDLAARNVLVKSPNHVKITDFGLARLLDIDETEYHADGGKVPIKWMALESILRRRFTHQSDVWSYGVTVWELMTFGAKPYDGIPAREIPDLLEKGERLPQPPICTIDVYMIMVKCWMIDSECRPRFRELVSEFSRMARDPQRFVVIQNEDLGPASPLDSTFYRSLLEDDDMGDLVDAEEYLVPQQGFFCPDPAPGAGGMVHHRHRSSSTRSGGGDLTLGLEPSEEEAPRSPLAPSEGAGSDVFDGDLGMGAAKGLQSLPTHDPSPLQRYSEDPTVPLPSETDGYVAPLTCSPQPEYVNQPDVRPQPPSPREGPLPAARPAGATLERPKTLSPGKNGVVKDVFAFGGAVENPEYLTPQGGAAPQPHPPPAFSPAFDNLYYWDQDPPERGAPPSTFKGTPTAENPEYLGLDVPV

Regarding `CCn1c(SCC(=O)Nc2ccccc2F)nc2c(c1=O)SC(C)C2` (stereo not given), the viability (usually a read-out of living cells in per cent, often relative to untreated cells) in test [1] was 116%; in test [3], 116% (inactive); in test [4] it was 96.4% (inactive); in test [5] it was 95.3% (inactive); in test [6] (setting [9]), 83.8%; in test [6] (setting [10]), 95.3%. Moreover, the Her2 level in test [2] was 86.5% (inactive). Also, in test [6] (H69AR cells + 2 uM doxorubicin), the differential viability (reversal) is 11.5% (inactive). For the same compound, the values for the inhibition in test [7] and in test [8] were -6.03% (inactive) and 2.54% (inactive), respectively.
Consider `O=C1CSC(c2cn(-c3ccccc3)nc2-c2cccs2)N1CC1CCCO1` (stereo not given), for which the viability in test [1] was 102%; in test [3], 102% (inactive); in test [4], 71.9% (inactive); in test [5], 95.7% (inactive); in test [6] (setting [9]) it was 96.4%; in test [6] (setting [10]), 95.7%. For the same compound, the Her2 level in test [2] was 90% (inactive). In test [6] (H69AR cells + 2 uM doxorubicin), the differential viability (reversal) is -0.73% (inactive). Moreover, the inhibition (in general, the relative decrease from the control value, in per cent) in test [7] is -2.11% (inactive); in test [8], 2.58% (inactive).
Turning to `CC1(C)CC(=O)C(C=Nc2ccncc2)=C(O)C1`, the viability is 96.5% in test [1]; 96.5% (inactive) in test [3]; 92.2% (inactive) in test [4]; 106% (inactive) in test [5]; 99.3% in test [6] (setting [9]); 106% in test [6] (setting [10]). Besides, in test [2], the Her2 level was 93% (inactive). Moreover, in test [6] (H69AR cells + 2 uM doxorubicin), the differential viability (reversal) is 7.13% (inactive). For the same compound, the inhibition in test [7] was -4.19% (inactive); in test [8], -7.62% (inactive).
On to `c1ccc2c(c1)nc(-c1ccncc1)n1nnnc21`, for which the viability in test [1] is 96.5%; in test [3] it was 96.5% (inactive); in test [4] it was 93.5% (inactive); in test [5] it was 93.2% (inactive); in test [6] (setting [9]) it was 84.4%; in test [6] (setting [10]), 93.2%. Also, the Her2 level in test [2] is 99.5% (inactive). For the same compound, in test [6] (H69AR cells + 2 uM doxorubicin), the differential viability (reversal) is 8.75% (inactive). In addition, the inhibition in test [7] was -6% (inactive); in test [8], -0.16% (inactive).
Turning to `CCn1ncc(C2=NOC(C(=O)Nc3ccc4c(c3)OCO4)C2)c1C` (stereo not given), the viability in test [1] is 95.5%; in test [3] it was 95.5% (inactive); in test [4] it was 108% (inactive); in test [5], 94.8% (inactive); in test [6] (setting [9]), 93.9%; in test [6] (setting [10]), 94.8%. Besides, in test [2], the Her2 level was 139% (inactive). The differential viability (reversal) in test [6] (H69AR cells + 2 uM doxorubicin) is 0.945% (inactive). Further, the inhibition in test [7] was -3.97% (inactive); in test [8], -4.92% (inactive).
For `CCOP(=O)(c1ccc(N(C)C)cc1)C(O)c1c(Cl)cccc1Cl` (stereo not given), the viability in test [1] was 83%; in test [3], 83% (inactive); in test [4] it was 97.4% (inactive); in test [5], 90.1% (inactive); in test [6] (setting [9]), 89.6%; in test [6] (setting [10]), 90.1%. Besides, in test [2], the Her2 level was 87.5% (inactive). Also, the differential viability (reversal) in test [6] (H69AR cells + 2 uM doxorubicin) was 0.49% (inactive). The inhibition in test [7] is -1.6% (inactive); in test [8] it was -2.58% (inactive).
Turning to `COc1ccccc1OC(=O)c1ccc(SC)cc1OC`, the viability in test [1] was 83%; in test [3], 83% (inactive); in test [4] it was 98.4% (inactive); in test [5], 94.1% (inactive); in test [6] (setting [9]) it was 91.4%; in test [6] (setting [10]), 94.1%. Also, in test [2], the Her2 level was 88% (inactive). The differential viability (reversal) in test [6] (H69AR cells + 2 uM doxorubicin) was 2.65% (inactive). Also, the inhibition in test [7] is 1.05% (inactive); in test [8], -5.97% (inactive).
For the compound `O=C(NCc1ccccc1)N[C@@H](Cc1ccccc1)C(=O)O`, the viability is 96% in test [1]; 96% (inactive) in test [3]; 106% (inactive) in test [4]; 92.6% (inactive) in test [5]; 89.2% in test [6] (setting [9]); 92.6% in test [6] (setting [10]). The Her2 level in test [2] is 95% (inactive). Further, in test [6] (H69AR cells + 2 uM doxorubicin), the differential viability (reversal) is 3.32% (inactive). The inhibition in test [7] was -2.86% (inactive); in test [8], 3.5% (inactive).
`COc1ccc(S(=O)(=O)NCCOc2ccccc2)cc1OC`: the viability in test [1] was 94%; in test [3], 94% (inactive); in test [4], 97.7% (inactive); in test [5], 91.5% (inactive); in test [6] (setting [9]) it was 94.1%; in test [6] (setting [10]), 91.5%. The Her2 level in test [2] is 90.5% (inactive). Further, the differential viability (reversal) in test [6] (H69AR cells + 2 uM doxorubicin) is -2.55% (inactive). For the same compound, the results for the inhibition in test [7] and in test [8] were 6.76% (inactive) and 2.3% (inactive), respectively.
`Cc1ccccc1OCc1nc2ccccc2c(=O)n1/N=C/c1ccco1`: the viability in test [1] was 102%; in test [3] it was 102% (inactive); in test [4] it was 71% (inactive); in test [5], 104% (inactive); in test [6] (setting [9]), 95.3%; in test [6] (setting [10]), 104%. Also, in test [2], the Her2 level is 100% (inactive). For the same compound, the differential viability (reversal) in test [6] (H69AR cells + 2 uM doxorubicin) was 8.3% (inactive). Also, the inhibition was 0.53% (inactive) in test [7] and -2.9% (inactive) in test [8].
Turning to `CCOc1ccc(CCNC(=O)CCc2nc(-c3ccc(OC)cc3)no2)cc1OCC`, the viability in test [1] was 86.5%; in test [3], 86.5% (inactive); in test [4] it was 81.9% (inactive); in test [5], 94.3% (inactive); in test [6] (setting [9]), 99.4%; in test [6] (setting [10]), 94.3%. The Her2 level in test [2] was 104% (inactive). In addition, the differential viability (reversal) in test [6] (H69AR cells + 2 uM doxorubicin) is -5.12% (inactive). Moreover, the values for the inhibition in test [7] and in test [8] were -1.05% (inactive) and 3.17% (inactive), respectively.
`O=C1CN(C(=O)COC(=O)C23CC4CC(CC(O)(C4)C2)C3)c2ccccc2N1`: the viability in test [1] is 115%; in test [3] it was 115% (inactive); in test [4] it was 104% (inactive); in test [5], 96.6% (inactive); in test [6] (setting [9]), 86.1%; in test [6] (setting [10]), 96.6%. For the same compound, in test [2], the Her2 level is 85.5% (inactive). Also, the differential viability (reversal) in test [6] (H69AR cells + 2 uM doxorubicin) is 10.6% (inactive). For the same compound, the inhibition in test [7] is -7.97% (inactive); in test [8] it was 3.65% (inactive).
On to `O=C(CS(=O)(=O)c1cn(Cc2ccc(Cl)cc2)c2ccccc12)N1CCOCC1`, for which the viability in test [1] is 84%; in test [3] it was 84% (inactive); in test [4], 105% (inactive); in test [5] it was 97% (inactive); in test [6] (setting [9]) it was 88.6%; in test [6] (setting [10]) it was 97%. In addition, the Her2 level in test [2] was 92.5% (inactive). The differential viability (reversal) in test [6] (H69AR cells + 2 uM doxorubicin) was 8.43% (inactive). Also, the inhibition is -1.87% (inactive) in test [7] and -2.62% (inactive) in test [8].
As for `CCOC(=O)C1=C(N)OC2=C(C(=O)CC(C)(C)C2)C1c1ccoc1` (stereo not given), the viability in test [1] is 80%; in test [3] it was 80% (inactive); in test [4], 112% (inactive); in test [5] it was 96.3% (inactive); in test [6] (setting [9]), 87.7%; in test [6] (setting [10]), 96.3%. Further, the Her2 level in test [2] was 107% (inactive). Moreover, the differential viability (reversal) in test [6] (H69AR cells + 2 uM doxorubicin) is 8.7% (inactive). Further, the inhibition in test [7] was -5.53% (inactive); in test [8], -8.33% (inactive).

The record behind these values is PubChem BioAssay.
